According to ChEMBL document CHEMBL1132413, “Mechanism-based competitive inhibitors of glyoxalase I: intracellular delivery, in vitro antitumor activities, and stabilities in human serum and mouse serum” (J Med Chem, 1999):
pKi: −log10 of the molar value.

Assays:
B16 [1] = experiment: The compound was tested […] for 50% growth inhibition against B16 melanoma cells.; assay type: functional, Mus musculus
How it was run: (§1)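 B16 melanotic melanoma cells in log growth were plated at 5000 cells/well in RPMI 1640 with 10% heat-inactivated FCS and gentamycin at 37 °C under 5% CO2. Cells were exposed for 48 h to at least five drug concentrations, in triplicate, with fresh diethyl ester added at 0, 12, 24 and 36 h. Cells were trypsinized and counted on a Coulter counter. Percentage growth was calculated NCI-style against time-zero and no-drug controls. TGI is 100% growth inhibition and GI50 is 50%. Mean ± SD comes from separate experiments.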

L1210 [2] = experiment: The compound was tested […] for 50% cell killing against L1210 murine leukemia cells.; assay type: functional, Mus musculus
How it was run: (§2)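 Cultured cells, not in vivo: log-phase cells seeded at 5000 cells/well in RPMI 1640/10% heat-inactivated FCS with gentamycin, 37 °C, 5% CO2. Exposed 48 h to at least five diethyl ester concentrations in triplicate, with fresh ester added at 0, 12, 24 and 36 h. B16 cells were trypsinised and L1210 cells washed. Counted by Coulter counter, viability by trypan blue. LC50 = concentration giving 50% cell killing.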

[3] = test system: Glyoxalase I (Homo sapiens); experiment: The compound was tested for inhibitory activity against human glyoxalase I.
B16 [4] = experiment: The compound was tested […] for 50% cell killing against B16 melanoma cells.; assay type: functional, Mus musculus; how it was run: as §2
L1210 [5] = experiment: The compound was tested […] for 50% growth inhibition against L1210 murine leukemia cells.; assay type: functional, Mus musculus
How it was run: (§3)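 L1210 leukemia cells in log growth were seeded at 5000 cells/well in RPMI 1640 with 10% heat-inactivated FCS and gentamycin at 37 °C under 5% CO2. At least five concentrations spanning the GI50 were tested in triplicate for 48 h, with ester replenished at 0, 12, 24 and 36 h. Washed cells were Coulter-counted. PG = 100×(test−tzero)/(ctrl−tzero). TGI is 100% growth inhibition and GI50 is 50%. Mean ± SD comes from independent experiments.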

B16 [6] = experiment: The compound was tested […] for 100% growth inhibition against B16 melanoma cells.; assay type: functional, Mus musculus; how it was run: as §1
[7] = test system: Glyoxalase I (Homo sapiens); experiment: The compound was tested for inhibitory activity against human glyoxalase I.; remark: listed apart in the source
L1210 [8] = experiment: The compound was tested […] for 100% growth inhibition against L1210 murine leukemia cells.; assay type: functional, Mus musculus; how it was run: as §3
[9] = test system: Glyoxalase I (Homo sapiens); experiment: The compound was tested for inhibitory activity against human glyoxalase I.; remark: listed apart in the source

| Compound | GI50 (B16 [1]) | LC50 (L1210 [2]) | pKi [3] | LC50 (B16 [4]) | GI50 (L1210 [5]) | TGI (B16 [6]) | pKi [7] | TGI (L1210 [8]) | pKi [9] |
| --- | --- | --- | --- | --- | --- | --- | --- | --- | --- |
| CCOC(=O)CNC(=O)[C@@H](CSCc1ccc(Br)cc1)NC(=O)CCC(N)C(=O)OCC (some centres not stated) | 14 µM | 26 µM | 6.77 | 56 µM | 7 µM | 23 µM | 6.77 | 11 µM |  |
| CCOC(=O)CNC(=O)C(CSC(=O)N(O)c1ccc(Cl)cc1)NC(=O)CCC(N)C(=O)OCC.Cl (configuration not stated) | 15 µM | 54 µM | 7.34 | ~47 µM | 7 µM | ~23 µM | 7.34 | 27 µM |  |
| CCOC(=O)CNC(=O)C(CSC(=O)N(O)c1ccccc1)NC(=O)CCC(N)C(=O)OCC.Cl (configuration not stated) | >100 µM | 271 µM | 6.80 | >100 µM | 84 µM | >100 µM |  | 135 µM | 6.80 |
| CCOC(=O)CNC(=O)C(CSC(=O)N(O)c1ccc(Br)cc1)NC(=O)CCC(N)C(=O)OCC.Cl (configuration not stated) | 11 µM | 17 µM | 7.85 | 54 µM | 3 µM | 33 µM | 7.85 | 7 µM |  |
